# Assay results published in PMC7113734 (Antiviral Research, 2016).
# Several values for one entry are separate records, joined by “and”; a condition that tells them apart may be missing. Equal entries are not always repeated. Entries after “also recorded” stand apart in the source; their conditions may differ.
# Tests used:
# rift valley fever virus = assay: microbe, parasite or virus in culture; format: cell-based
# [1] = test system: influenza A virus type H1N1; assay: DMID antiviral screening, influenza A; format: cell-based
# SARS corona virus = assay: organism not typed; format: cell-based
# tacaribe virus = assay: microbe, parasite or virus in culture; format: cell-based; conditions: Mammarenavirus tacaribeense
# [2] = test system: respiratory syncytial virus; assay: DMID antiviral screening, RSV; format: cell-based
# [3] = test system: Venezuelan equine encephalitis virus; format: cell-based
# [4] = Maximum tolerated dose, single oral administration; format: in vivo, Sprague-Dawley rats; conditions: single oral 750, 1000, 1500, 2000 mg/kg; rats
# How it was run: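 Single oral gavage in Sprague-Dawley rats, 8 per group (4 female, 4 male). Doses of 750, 1000, 1500 or 2000 mg/kg given in 5% DMSO/70% PEG400 in water, or 2000 mg/kg in 2% CMC-Na in water. Dose volume 10 mL/kg, or 20 mL/kg at 2000 mg/kg. Four-day observation after dosing: cageside and clinical signs, body weight, food consumption.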
# HIVIIIB = assay: Virucidal assay; format: cell-based, HIV-1; conditions: virions treated 20 min, washed, CEM-SS cells
# How it was run: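 Test compound incubated with undiluted HIV-1 IIIB for 20 min at 37 °C. Virus pelleted at 13,800 rpm, 4 °C, 90 min, then washed five times with culture medium. Pellet resuspended in RPMI to the predetermined titer of untreated virus and used to infect CEM-SS cells for 6 days at 37 °C/5% CO2. Infectivity read by XTT cell viability.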
# [5] = Fourteen-day repeat dose toxicity study; format: in vivo, Sprague-Dawley rats; conditions: rats
# How it was run: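 Thirty-two Sprague-Dawley rats in four groups of 8, alongside a control article. Daily oral gavage for 14 days at 500, 1000 or 2000 mg/kg, given as suspension in 2% CMC-Na in water. Per group, 4 main animals necropsied Day 15 and 4 recovery animals Day 29. Blood for clinical pathology taken before sacrifice. Endpoints: clinical observations, body weight, food consumption, clinical chemistry, hematology, coagulation, urinalysis, organ weights, gross and microscopic pathology.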
Compound,EC50 (rift valley fever virus) [µM],antiviral activity [1],EC50 (SARS corona virus) [µM],EC50 (tacaribe virus) [µM],antiviral activity [2],antiviral activity [3],toxicity in MTD study [4],concentration reducing infectivity of HIV virions (virucidal) (HIVIIIB),urine observation in repeat dose study ([5]; at the higher doses),"toxicity in repeat dose study ([5]; oral 500, 1000, 2000 mg/kg for 14 consecutive days)"
"NC(=O)CCNC(=O)c1ccccc1S [MDH-1-38, N-(3-amino-3-oxopropyl)-2-mercaptobenzamide]",~20,failed to show any activity,~20,~20,failed to show any activity,failed to show any activity,,,,
"CCCC(=O)OCSc1ccccc1C(=O)NCCC(N)=O [NS1040, ((2-((3-amino-3-oxopropyl)carbamoyl)phenyl)thio)methyl butyrate]",,,,,,,did not exhibit any toxicity at any dose,50 µM and > 50 µM,cloudy urine samples were noted for some of the rats,no toxicity observed; also recorded: non-toxic
